Most compounds without a hit are left out; they make up all but 2.3% or so of the library.
EWS-Fli block: inhibitors of EWS/Fli oncoprotein transcriptional activity | A673 NR0B1-luciferase reporter, viability-normalised | inhibition, % at 12.6 µM | actives 0.67% (n = 350,000);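 active = mean inhibition of at least 50% after viability correction, with every replicate also passing that limit; inconclusive = mean reaches 50% but only one of two replicates passes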;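 note: firefly luciferase signal divided by Alamar Blue viability fluorescence both relative to DMSO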
Xi reactivation: reactivates the inactive X chromosome in mouse fibroblasts | XiGFP mouse fibroblasts, % GFP-positive cells imaging, 3 d; cells co-treated with 5-aza-dC sensitizer; scaled so ellipticine positive control = 100% | activation, % at 7.58 µM | actives 0.055% (n = 360,000);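 active = mean normalized replicate activation at least 10% and every replicate at or above 10%; inconclusive = only one of the two criteria met; inactive = mean below 10% and not all replicates reach 10%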;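 note: 0% = median of on-plate neutral control wells and 100% = ellipticine 6 µM median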
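Schedule: 3 d treatment, 15 min room-temperature fixation; system: 68-5-11 XiGFP fibroblast line; buffer or medium: DMEM plus 5-aza-dC sensitizer; control set: ellipticine 6 µM positive control; compound: one concentration, pinned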
LGR2 antag: blocks bursicon-induced cAMP signaling via Drosophila LGR2; HEK293 LGR2, CRE-luciferase, bursicon-stimulated, 4 h; inhibition, % at 9.99 µM; actives 0.35% (n = 380,000); AID 720647;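 active = drop in luminescence signal, shown as inhibition above about 50% in the replicate tests, limit read from the data, passing the limit was not always enough; inconclusive = probably only some replicates passing the limit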;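 note: agonist challenge used bursicon conditioned medium at about half maximal strength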
TROY NFkB inh: inhibitors of TROY-dependent NF-kB signaling. Q293 LMP1-TROYcd NF-kB luciferase reporter, 4 h. inhibition, % at 10 µM. actives 0.98% (n = 360,000). AID 1347056;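 active = compounds whose plate-normalised and pattern-corrected inhibition of the luciferase reporter signal at the single screening dose is 50% or more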
TWEAK Fn14 block: TWEAK-Fn14 signaling inhibition; TWEAK-stimulated Fn14 reporter cells, luciferase luminescence, 8 h; inhibition, % at 10 µM; actives 2% (n = 360,000); AID 1159606; in the data active = inhibition above about 50%
FN deposition inh: fibronectin deposition inhibition. AH1F fibroblasts, Alexa488-fibronectin deposition fluorescence, overnight. inhibition, % at 12.6 µM. actives 0.086% (n = 350,000). AID 743247;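 active = mean inhibition across replicates of 30% or more, regardless of how many single replicates reach that level; inconclusive = mean under 30% yet at least half of replicates reach 30%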;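 note: positive control wells lacked labelled fibronectin entirely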
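Material: AH1F fibroblast monolayer depositing Alexa488-labelled fibronectin into matrix / Amount: 10000 AH1F cells per well / Signal: fluorescence 485/525 nm / Medium: DMEM, 2% serum / Compound: single dose, pinned / Incubation: 1 h cell adhesion before compound, then overnight fibronectin incubation / Reagent: Alexa488-FN, 24 nM final / Read-out: inhibition of fibronectin deposition signal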
Numbers without * were called inactive.

Results for COc1ccc2nc(Nc3nc(CSc4nnnn4-c4ccccc4)cc(=O)[nH]3)nc(C)c2c1 ?
TROY NFkB inh: 23; TWEAK Fn14 block: 57*; FN deposition inh: 2

What do the screens show for `O=c1oc2ccccc2cc1-c1cn2ccccc2n1`?
EWS-Fli block: 85*; Xi reactivation: 0; LGR2 antag: 71*; TROY NFkB inh: 71*; TWEAK Fn14 block: 97*; FN deposition inh: -4

How did O=C1N(c2ccccc2)C[C@@H]2C[C@@H](c3cc4ccccc4o3)N3CCC[C@@]123 do in these assays?
EWS-Fli block: 39; Xi reactivation: 0; LGR2 antag: 90*; TROY NFkB inh: 48; TWEAK Fn14 block: 84*

Results for COc1cccc(NC(=O)C[C@@H]2CC[C@@H]3[C@@H](COc4ccc(NC(=O)C5CCOCC5)cc4C(=O)N3C)O2)c1 ?
EWS-Fli block: -2; Xi reactivation: 0; LGR2 antag: 26; FN deposition inh: -8

What do the screens show for `COC(=O)c1ccccc1NC(=S)N(Cc1ccc2c(c1)OCO2)Cc1cc2ccc(OC)cc2[nH]c1=O`?
EWS-Fli block: 88*; Xi reactivation: 0; LGR2 antag: -1; TROY NFkB inh: 23; TWEAK Fn14 block: -6

Results for CCOC(=O)C1=C(C)Nc2ccc(C)cc2S1 ?
TROY NFkB inh: 22; TWEAK Fn14 block: 96*; FN deposition inh: 9

Results for Cc1ccc(-c2nc(-c3nccc4ccccc34)oc2-c2ccccc2)cc1 ?
EWS-Fli block: -19; Xi reactivation: 0; LGR2 antag: inconclusive; TROY NFkB inh: 63*; TWEAK Fn14 block: -4; FN deposition inh: 7

How did CCNC(=S)NNC(=O)Cn1c(=O)c2c(ncn2CCOC)n(Cc2ccccc2)c1=O do in these assays?
EWS-Fli block: 1; Xi reactivation: 0; LGR2 antag: 8; TROY NFkB inh: -1; TWEAK Fn14 block: 93*; FN deposition inh: -4

What do the screens show for `CCOc1ccc2nc(NC(=O)c3ccccn3)sc2c1`?
EWS-Fli block: 70*; Xi reactivation: 0; LGR2 antag: 89*; TROY NFkB inh: 67*; TWEAK Fn14 block: -5; FN deposition inh: 2

What do the screens show for `C/C=C/c1ccc([C@@H]2[C@@H](CN(C)S(C)(=O)=O)N(C(C)=O)[C@H]2CO)cc1`?
EWS-Fli block: 0; Xi reactivation: 0; LGR2 antag: -2; FN deposition inh: -18

Results for C[C@@H]1CCCCO[C@@H](CN(C)C)[C@H](C)CN([C@@H](C)CO)C(=O)c2cc(NC(=O)Nc3cccc4ccccc34)ccc2O1 ?
EWS-Fli block: 7; Xi reactivation: 0; LGR2 antag: 5

Results for CCOC(=O)C1=C(C)NC(=O)CC1c1cc2c(cc1Br)OCO2 (stereo unspecified) ?
TWEAK Fn14 block: 100*

What do the screens show for `CCNc1nc(-c2sc(NC(=O)C(C)(C)C)nc2C)c(-n2cc(-c3ccccc3)nn2)s1`?
EWS-Fli block: 2; Xi reactivation: 0; LGR2 antag: -23; TROY NFkB inh: -1; TWEAK Fn14 block: 86*; FN deposition inh: 9

Results for COCC(=O)Nc1ccc2c(c1)C(=O)N(C)[C@H]1CC[C@H](CC(=O)NCCc3ccncc3)O[C@@H]1CO2 ?
Xi reactivation: 0; FN deposition inh: -14

What do the screens show for `COc1cc(/C=N/Nc2ccc(S(N)(=O)=O)cc2[N+](=O)[O-])cc(OC)c1O`?
EWS-Fli block: 15; Xi reactivation: 1; LGR2 antag: -1; TROY NFkB inh: 59*; TWEAK Fn14 block: -50; FN deposition inh: -2

Results for O=C(Nc1cccc(NC(=O)c2cccnc2)c1)c1ccccc1 ?
Xi reactivation: 0; LGR2 antag: 6; TROY NFkB inh: -1; TWEAK Fn14 block: -17

How did O=C(CCN1CCCCC1)N[C@@H]1CC[C@H](CCNS(=O)(=O)c2ccc(Cl)cc2)O[C@@H]1CO do in these assays?
EWS-Fli block: 4; Xi reactivation: 0; LGR2 antag: 12

Results for CC1=NOC(=O)/C1=C\c1ccc(-c2cccc(Cl)c2)o1 ?
TROY NFkB inh: 57*; TWEAK Fn14 block: 67*

What do the screens show for `C#CCOC(=O)c1ccccc1C(=O)n1nnc2ccccc21`?
LGR2 antag: 4; TROY NFkB inh: 36; TWEAK Fn14 block: 55*; FN deposition inh: 7

Results for CC(C)NC(=O)N(C)C[C@H]1Oc2c(NS(C)(=O)=O)cccc2C(=O)N(C)C[C@@H]1C ?
Xi reactivation: 0; FN deposition inh: -6
